Activity calls are given as the source filed them. No cut-off for these calls is given here.
Key:
[1] = tested on: Pseudomonas aeruginosa; assay: Potentiation of rifampicin-induced antibacterial activity against wild type Pseudomonas aeruginosa PAO1 assessed as fold reduction in rifampicin MIC at 9 uM incubated for 18 hrs by broth microdilution method; format: functional
Method in brief: (§1)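 CLSI broth microdilution. Overnight cultures were set to 0.5 McFarland in saline, diluted 1:50 in Mueller-Hinton broth to a final 5 × 10^5 CFU/mL, and incubated 18 h at 37 °C against 2-fold antibiotic dilutions. A fixed adjuvant level was present throughout. MIC = lowest concentration with no visible turbidity, confirmed at 590 nm. Potentiation = fold drop in antibiotic MIC versus antibiotic alone.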

[2] = tested on: Pseudomonas aeruginosa; assay: Potentiation of ciprofloxacin-induced antibacterial activity against MDR/XDR Pseudomonas aeruginosa isolate PA260-97103 harboring GyrA T83I mutant assessed as fold reduction in ciprofloxacin MIC at 9 uM incubated for 18 hrs by broth microdilution method; format: functional
[3] = tested on: Pseudomonas aeruginosa; assay: Potentiation of ciprofloxacin-induced antibacterial activity against MDR/XDR Pseudomonas aeruginosa isolate 100036 harboring GyrA T83I mutant assessed as fold reduction in ciprofloxacin MIC at 9 uM incubated for 18 hrs by broth microdilution method; format: functional
[4] = tested on: Escherichia coli; assay: Synergistic antibacterial activity against Escherichia coli ATCC 25922 assessed as fractional inhibitory concentration index in presence of rifampicin incubated for 18 hrs by broth dilution method; format: functional
Method in brief: (§2)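 Checkerboard titration of the adjuvant against the antibiotic, run under the CLSI microdilution conditions (MHB, 5 × 10^5 CFU/mL, 18 h, 37 °C). Each agent's FIC is its MIC in combination divided by its MIC alone; FICI is the sum of the two FICs. FICI ≤0.5 was read as synergy, >0.5–4.0 as no interaction, and >4.0 as antagonism.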

[5] = tested on: Escherichia coli; assay: Synergistic antibacterial activity against Escherichia coli 94474 assessed as fractional inhibitory concentration index in presence of rifampicin incubated for 18 hrs by broth dilution method; format: functional; method in brief: as §2
[6] = tested on: Pseudomonas aeruginosa; assay: Potentiation of rifampicin-induced bactericidal activity in MDR/XDR Pseudomonas aeruginosa isolate PA259-96918 harboring GyrA T83I mutant assessed as decrease in viable bacterial count at 1 ug/ml incubated for 8 hrs in presence of 1 ug/ml rifampicin by time kill curve assay; format: functional, organism-based
Method in brief: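 Time-kill assay against XDR P. aeruginosa PA259. Overnight culture adjusted to 0.5 McFarland in saline, diluted 1:50 in LB. Incubated at 37 °C for 24 h with rifampicin and adjuvant, alone or combined at various concentrations. Aliquots taken at intervals, serially diluted in PBS and plated on LB agar. Colonies counted after 20 h at 37 °C. Untreated cells as control.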

[7] = tested on: Klebsiella pneumoniae; assay: Antimicrobial activity against Klebsiella pneumoniae 113254 incubated for 18 hrs by broth dilution method; format: functional; conditions: Klebsiella pneumoniae, 113254, 18 h
Method in brief: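 CLSI broth microdilution. Overnight cultures were adjusted to 0.5 McFarland in saline, diluted 1:50 in Mueller-Hinton broth, and inoculated at a final 5 × 10^5 CFU/mL. Compounds were tested as 2-fold serial dilutions and incubated 18 h at 37 °C. MIC was the lowest concentration with no visible turbidity, confirmed by absorbance at 590 nm.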

[8] = tested on: Pseudomonas aeruginosa; assay: Antimicrobial activity against XDR Pseudomonas aeruginosa isolate PA264 infected in Galleria mellonella larvae assessed as survival rate at 50 mg/kg co-administered with 50 mg/kg rifampicin at 2 hrs post-inoculation measured after 18 hrs relative to control; format: functional
Method in brief: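 G. mellonella larvae were injected with ~5 CFU of P. aeruginosa PA264 (10 µL of 5 × 10^2 CFU/mL in PBS) and held 2 h at 37 °C. A single 10 µL injection followed: monotherapy or rifampicin + compound (25+25, 50+50 or 75+75 mg/kg), with PBS as control. Larvae kept at 37 °C were scored every 6 h to 24 h; dead = no response to touch. n = 30 (two runs of 15); Kaplan-Meier.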

[9] = tested on: Escherichia coli; assay: Synergistic antibacterial activity against Escherichia coli 94474 assessed as fractional inhibitory concentration index in presence of minocycline incubated for 18 hrs by broth dilution method; format: functional; method in brief: as §2
[10] = tested on: Acinetobacter baumannii; assay: Synergistic antibacterial activity against multidrug-resistant Acinetobacter baumannii 110193 assessed as fractional inhibitory concentration index in presence of minocycline incubated for 18 hrs by broth dilution method; format: functional
[11] = tested on: Pseudomonas aeruginosa; assay: Potentiation of rifampicin-induced antimicrobial activity against MDR/XDR Pseudomonas aeruginosa isolate PA260-97103 harboring GyrA Thr83Ile mutant assessed as rifampicin MIC80 incubated for 18 hrs by broth microdilution method (reference value: 16 microg/ml); format: functional; conditions: isolate PA260-97103, 18 h
[12] = tested on: Pseudomonas aeruginosa; assay: Potentiation of rifampicin-induced antimicrobial activity against MDR/XDR Pseudomonas aeruginosa isolate 101243 devoid of GyrA Thr83Ile mutant assessed as rifampicin MIC80 incubated for 18 hrs by broth microdilution method (reference value: 16 microg/ml); format: functional; conditions: isolate 101243, 18 h
[13] = tested on: Pseudomonas aeruginosa; assay: Potentiation of rifampicin-induced antimicrobial activity against MDR/XDR Pseudomonas aeruginosa isolate PA262-101856 harboring GyrA Thr83Ile mutant assessed as rifampicin MIC50 incubated for 18 hrs by broth microdilution method (reference value: 8 microg/ml); format: functional; conditions: isolate PA262-101856, 18 h
[14] = tested on: Pseudomonas aeruginosa; assay: Potentiation of moxifloxacin-induced antibacterial activity against MDR/XDR Pseudomonas aeruginosa isolate 91433 devoid of GyrA T83I mutant assessed as fold reduction in moxifloxacin MIC at 7.5 uM incubated for 18 hrs by broth microdilution method; format: functional; method in brief: as §1
[15] = tested on: Pseudomonas aeruginosa; assay: Potentiation of minocycline-induced antibacterial activity against MDR/XDR Pseudomonas aeruginosa isolate PA259-96918 harboring GyrA T83I mutant assessed as fold reduction in minocycline MIC at 7.5 uM incubated for 18 hrs by broth microdilution method; format: functional
[16] = tested on: Pseudomonas aeruginosa; assay: Potentiation of rifampicin-induced antimicrobial activity against MDR/XDR Pseudomonas aeruginosa isolate PA264-104354 harboring GyrA Thr83Ile mutant assessed as rifampicin MIC80 incubated for 18 hrs by broth microdilution method (reference value: 16 microg/ml); format: functional; conditions: isolate PA264-104354, 18 h
[17] = tested on: Pseudomonas aeruginosa; assay: Potentiation of rifampicin-induced antimicrobial activity against MDR/XDR Pseudomonas aeruginosa isolate 91433 devoid of GyrA Thr83Ile mutant assessed as rifampicin MIC50 incubated for 18 hrs by broth microdilution method (reference value: 8 microg/ml); format: functional; conditions: isolate 91433, 18 h
[18] = tested on: Pseudomonas aeruginosa; assay: Potentiation of minocycline-induced antibacterial activity against MDR/XDR Pseudomonas aeruginosa isolate PA260-97103 harboring GyrA T83I mutant assessed as fold reduction in minocycline MIC at 7.5 uM incubated for 18 hrs by broth microdilution method; format: functional
[19] = tested on: Pseudomonas aeruginosa; assay: Potentiation of rifampicin-induced antimicrobial activity against MDR/XDR Pseudomonas aeruginosa isolate 91433 devoid of GyrA Thr83Ile mutant assessed as rifampicin MIC80 incubated for 18 hrs by broth microdilution method (reference value: 16 microg/ml); format: functional; conditions: isolate 91433, 18 h
[20] = tested on: Pseudomonas aeruginosa; assay: Potentiation of minocycline-induced antimicrobial activity against MDR/XDR Pseudomonas aeruginosa isolate 101243 devoid of GyrA Thr83Ile mutant assessed as minocycline MIC80 incubated for 18 hrs by broth microdilution method (reference value: 32 microg/ml); format: functional; conditions: isolate 101243, 18 h

In the case of `Cl.Cl.Cl.Cl.Cl.Cl.NC[C@H]1O[C@H](O[C@H]2[C@H](OCCCCCCCCCCN3CCN(Cc4cccc5ccccc45)CC3)[C@@H](O)[C@H](N)C[C@@H]2N)[C@H](N)C[C@@H]1O`, the “fold change (FC)” value [1] is reported as 256, the “fold change (FC)” value [2] is reported as 8 and the “fold change (FC)” value [3] is reported as 8.

With `Cl.Cl.Cl.Cl.Cl.NC[C@H]1O[C@H](O[C@H]2[C@H](OCCCCCCCCCCCCN3CCN(c4cc5c(cc4F)c(=O)c(C(=O)O)cn5C4CC4)CC3)[C@@H](O)[C@H](N)C[C@@H]2N)[C@H](N)C[C@@H]1O` the “fractional inhibitory concentration index (FICI)” value [4] was 0.133, the “fractional inhibitory concentration index (FICI)” value [5] was 0.004 - 0.035 and the Activity [6] was “Active”. For the same compound, the MIC [7] was 128 µg/mL, the survival at 50 mg/kg [8] was 60% and the “fractional inhibitory concentration index (FICI)” value [9] was 0.063 - 0.078.

`COc1c(N2C[C@@H]3CCCN(CCCCCCCCCCCCO[C@@H]4[C@@H](O)[C@H](N)C[C@H](N)[C@H]4O[C@H]4O[C@H](CN)[C@@H](O)C[C@H]4N)[C@@H]3C2)c(F)cc2c(=O)c(C(=O)O)cn(C3CC3)c12.Cl.Cl.Cl.Cl.Cl` was tested, and the “fractional inhibitory concentration index (FICI)” value [10] was >1, the MIC80 [11] was 0.13 µg/mL and the MIC80 [12] was 0.13 µg/mL. The MIC50 [13] was 0.06 µg/mL, the “fold change (FC)” value [14] was 16 and the “fold change (FC)” value [15] was 32. For the same compound, the MIC80 [16] was 0.13 µg/mL, the MIC50 [17] was 0.06 µg/mL and the “fold change (FC)” value [18] was 32. For the same compound, the MIC80 [19] was 0.13 µg/mL and the MIC80 [20] was 1 µg/mL.

Reference: ChEMBL document CHEMBL4354800, “Amphiphilic nebramine-based hybrids Rescue legacy antibiotics from intrinsic resistance in multidrug-resistant Gram-negative bacilli” (Eur J Med Chem, 2019)
